Activity calls are given as the source filed them.
Assays:
[1] = target: Transcription factor p65 (Mus musculus) (UniProt Q04207); assay: Inhibition of p65 nuclear translocation in LPS-stimulated mouse RAW264.7 cells preincubated for 2 hrs followed by LPS stimulation for 4 hrs by Western blot method
Outline: (§1)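 Pretreatment was 2 h (0.1, 1, 10 μg/mL), then LPS 1 μg/mL for 4 h. Cytosolic extracts came from a 1500g, 10 min, 4 °C spin and nuclear fractions from 13000g, 10 min, 4 °C. p65, c-Jun and c-Fos were detected by Western blot (8% SDS-PAGE, PVDF, ECL), with β-actin as reprobe control.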

[2] = target: Mitogen-activated protein kinase 1 and 3 (ERK2 and ERK1) (Mus musculus) (UniProt P63085+Q63844); assay: Inhibition of LPS-induced ERK1/2 phosphorylation in mouse RAW264.7 cells up to 10 ug/ml preincubated for 2 hrs followed by LPS stimulation for 15 mins by Western blot method; type: cell-based
Outline: (§2)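 RAW 264.7 cells were preincubated 2 h at 0.1, 1 or 10 μg/mL, then exposed to LPS 1 μg/mL for 15 min. Lysates were resolved on 8% SDS-PAGE, transferred to PVDF and probed for the phosphorylated MAP kinases. Detection was by ECL, with membranes reprobed for β-actin as loading control.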

RAW264.7 [3] = assay: Anti-inflammatory activity in mouse RAW264.7 cells assessed as reduction in LPS-induced NO production up to 10 ug/ml preincubated for 2 hrs followed by LPS stimulation for 24 hrs by Griess assay; type: functional, cell-based
Outline: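 RAW 264.7 cells were pretreated 2 h with 0.1–10 μg/mL, then given LPS 1 μg/mL for 24 h. Supernatant was mixed 1:1 with Griess reagent (sulfanilamide in 5% phosphoric acid plus α-naphthylamide) for 15 min at room temperature, and A550 was read. Nitrite served as the NO index. Dexamethasone 10 and 20 μM was the reference. Quintuplicates, mean ± SEM.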

[4] = target: Proto-oncogene c-Fos (Mus musculus) (UniProt P01101); assay: Inhibition of LPS-induced nuclear translocation of AP-1 c-Fos component in mouse RAW264.7 cells up to 10 ug/ml preincubated for 2 hrs followed by LPS stimulation for 4 hrs by Western blot method
[5] = target: MAP kinase p38 (Mus musculus) (UniProt P47811+O08911+Q9WUI1+Q9Z1B7); assay: Inhibition of LPS-induced MAPK p38 phosphorylation in mouse RAW264.7 cells up to 10 ug/ml preincubated for 2 hrs followed by LPS stimulation for 15 mins by Western blot method; type: cell-based; outline: as §2
RAW264.7 [6] = assay: Anti-inflammatory activity in mouse RAW264.7 cells transfected with ATF-3 shRNA assessed as reduction in LPS-induced TNFalpha production at 10 ug/ml preincubated for 2 hrs followed by LPS stimulation for 24 hrs by ELISA; type: functional, cell-based
Outline: (§3)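 Cells received compound at 10 μg/mL for 2 h, then LPS 1 μg/mL for 24 h. TNF-α and IL-6 in the medium were measured by ELISA and compared with control shRNA cells.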

RAW264.7 [7] = assay: Cytotoxicity against mouse RAW264.7 cells assessed as reduction in cell viability up to 100 ug/ml after 24 hrs by MTT assay; type: cell-based; conditions: raw264.7, 24 h
Outline: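 RAW 264.7 cells were seeded at 5 × 10^4 per well and exposed 24 h to 0.1, 1, 10, 50 and 100 μg/mL. MTT was then added in full DMEM for 4 h, formazan was dissolved in DMSO, and OD was read at 550 nm.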

RAW264.7 [8] = assay: Anti-inflammatory activity in mouse RAW264.7 cells transfected with ATF-3 shRNA assessed as reduction in LPS-induced IL-6 production at 10 ug/ml preincubated for 2 hrs followed by LPS stimulation for 24 hrs by ELISA; type: functional, cell-based; outline: as §3
[9] = target: Transcription factor Jun (Mus musculus) (UniProt P05627); assay: Inhibition of LPS-induced nuclear translocation of AP-1 c-Jun component in mouse RAW264.7 cells up to 10 ug/ml preincubated for 2 hrs followed by LPS stimulation for 4 hrs by Western blot method; type: cell-based; outline: as §1
Homo sapiens = organism: Homo sapiens; assay: Inhibition of NF-kB (unknown origin) activation expressed in LPS-stimulated mouse RAW264.7 cells up to 10 ug/ml preincubated for 2 hrs followed by LPS stimulation for 4 hrs by luciferase reporter gene assay; type: cell-based
Outline: (§4)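 Cells were plated at 5 × 10^5/mL and transiently cotransfected by lipofection with pGL3-NF-κB-Luc or pGL2-AP-1-Luc plus a normalization plasmid. After 24 h they were pretreated 2 h with the compound (0.1, 1, 10 μg/mL for NF-κB), then given LPS 1 μg/mL for 4 h. Cells were washed in cold PBS, and luciferase was read in the lysates.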

RAW264.7 [10] = assay: Anti-inflammatory activity in mouse RAW264.7 cells assessed as reduction in LPS-induced TNFalpha production preincubated for 2 hrs followed by LPS stimulation for 24 hrs by ELISA; type: functional, cell-based
Outline: (§5)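 RAW 264.7 cells (DMEM, 10% heat-inactivated FBS, 37 °C, 5% CO2) pretreated 2 h with compound at 0.1, 1 or 10 μg/mL, then LPS 1 μg/mL for 24 h. TNF-α and IL-6 in the supernatant measured by sandwich ELISA. Dexamethasone 10 and 20 μM served as reference. Means ± SEM of quintuplicate replicates, one representative experiment.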

RAW264.7 [11] = assay: Induction of LPS-induced ATF-3 expression in mouse RAW264.7 cells preincubated for 2 hrs followed by LPS stimulation for 4 hrs by Western blot method; type: functional, cell-based
Outline: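 Cells were pretreated 2 h (0.1–10 μg/mL), then stimulated with LPS 1 μg/mL for 4 h. ATF-3 was detected by Western blot (8% SDS-PAGE, PVDF, ECL) and quantified by densitometry, normalized to β-actin, in arbitrary units. Blots are representative of three experiments.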

[12] = target: Transcription factor Jun (Homo sapiens) (UniProt P05412); assay: Inhibition of AP-1 (unknown origin) activation expressed in LPS-stimulated mouse RAW264.7 cells preincubated for 2 hrs followed by LPS stimulation for 4 hrs by luciferase reporter gene assay; type: cell-based; outline: as §4
[13] = target: T1, NF-kappa-B inhibitor alpha (Mus musculus) (UniProt Q9Z1E3); assay: Inhibition of LPS-induced degradation of IkappaB-alpha in mouse RAW264.7 cells at 10 ug/ml preincubated for 2 hrs followed by LPS stimulation up to 45 mins by Western blot method; type: cell-based
T1 sequence (whole entry): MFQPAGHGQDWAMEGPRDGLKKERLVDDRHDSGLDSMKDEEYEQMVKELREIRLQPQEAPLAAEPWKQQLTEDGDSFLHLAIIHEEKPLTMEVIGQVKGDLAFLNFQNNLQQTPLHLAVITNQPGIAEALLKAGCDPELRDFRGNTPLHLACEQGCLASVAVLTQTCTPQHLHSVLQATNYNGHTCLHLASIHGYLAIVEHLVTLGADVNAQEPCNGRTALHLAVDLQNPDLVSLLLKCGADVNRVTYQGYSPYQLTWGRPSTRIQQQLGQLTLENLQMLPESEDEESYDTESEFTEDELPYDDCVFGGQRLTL
Outline: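 Cells were pretreated 2 h with 10 μg/mL, then given LPS 1 μg/mL for varying times. IκBα was detected in lysates by Western blot with ECL, using β-actin as internal control. Results are representative of three experiments.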

Mus musculus = organism: Mus musculus; assay: Inhibition of LPS-induced JNK phosphorylation in mouse RAW264.7 cells up to 10 ug/ml preincubated for 2 hrs followed by LPS stimulation for 15 mins by Western blot method; type: cell-based; outline: as §2
RAW264.7 [14] = assay: Anti-inflammatory activity in mouse RAW264.7 cells assessed as reduction in LPS-induced IL-6 production preincubated for 2 hrs followed by LPS stimulation for 24 hrs by ELISA; type: functional, cell-based; outline: as §5

Transcription factor Jun (Mus musculus), sequence (P05627 whole entry): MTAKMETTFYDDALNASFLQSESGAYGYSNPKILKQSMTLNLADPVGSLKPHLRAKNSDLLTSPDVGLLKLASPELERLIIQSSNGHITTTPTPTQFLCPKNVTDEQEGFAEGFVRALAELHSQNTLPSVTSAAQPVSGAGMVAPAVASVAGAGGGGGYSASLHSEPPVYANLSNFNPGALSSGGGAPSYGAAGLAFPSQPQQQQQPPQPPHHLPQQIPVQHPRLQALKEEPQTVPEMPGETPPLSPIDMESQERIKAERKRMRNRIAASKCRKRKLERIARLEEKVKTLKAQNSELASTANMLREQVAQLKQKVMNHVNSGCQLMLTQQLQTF
Proto-oncogene c-Fos (Mus musculus), sequence (P01101 whole entry, looked up): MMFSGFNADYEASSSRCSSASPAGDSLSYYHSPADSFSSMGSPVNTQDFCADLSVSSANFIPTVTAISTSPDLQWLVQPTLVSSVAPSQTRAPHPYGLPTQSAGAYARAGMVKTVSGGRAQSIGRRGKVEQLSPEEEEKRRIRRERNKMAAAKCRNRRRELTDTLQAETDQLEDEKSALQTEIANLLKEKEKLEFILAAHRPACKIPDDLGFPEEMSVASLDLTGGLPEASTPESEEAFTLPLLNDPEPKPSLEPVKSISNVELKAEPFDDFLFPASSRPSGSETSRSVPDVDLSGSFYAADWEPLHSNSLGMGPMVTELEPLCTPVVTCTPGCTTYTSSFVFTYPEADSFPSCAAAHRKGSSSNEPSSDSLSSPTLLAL
Transcription factor Jun (Homo sapiens), sequence (P05412 whole entry): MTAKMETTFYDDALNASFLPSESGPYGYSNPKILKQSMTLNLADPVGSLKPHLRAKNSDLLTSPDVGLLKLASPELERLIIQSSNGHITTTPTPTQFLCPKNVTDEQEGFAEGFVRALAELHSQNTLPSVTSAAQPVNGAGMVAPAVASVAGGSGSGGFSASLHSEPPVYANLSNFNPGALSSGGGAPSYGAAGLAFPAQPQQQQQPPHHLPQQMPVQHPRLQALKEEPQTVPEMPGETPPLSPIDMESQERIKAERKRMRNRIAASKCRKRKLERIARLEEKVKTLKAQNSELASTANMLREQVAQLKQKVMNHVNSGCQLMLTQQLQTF
Mitogen-activated protein kinase 1 and 3 (ERK2 and ERK1) (Mus musculus), sequence (P63085 whole entry, looked up): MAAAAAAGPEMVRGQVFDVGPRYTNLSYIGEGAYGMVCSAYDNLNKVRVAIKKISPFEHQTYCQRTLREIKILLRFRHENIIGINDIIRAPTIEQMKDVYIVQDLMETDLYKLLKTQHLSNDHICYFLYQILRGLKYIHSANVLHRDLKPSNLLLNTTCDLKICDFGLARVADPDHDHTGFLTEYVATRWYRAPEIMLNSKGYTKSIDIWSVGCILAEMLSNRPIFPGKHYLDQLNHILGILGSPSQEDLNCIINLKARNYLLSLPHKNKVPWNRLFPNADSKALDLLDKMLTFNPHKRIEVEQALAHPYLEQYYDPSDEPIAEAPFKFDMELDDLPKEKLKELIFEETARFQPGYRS
Mitogen-activated protein kinase 1 and 3 (ERK2 and ERK1) (Mus musculus), sequence (Q63844 whole entry, looked up): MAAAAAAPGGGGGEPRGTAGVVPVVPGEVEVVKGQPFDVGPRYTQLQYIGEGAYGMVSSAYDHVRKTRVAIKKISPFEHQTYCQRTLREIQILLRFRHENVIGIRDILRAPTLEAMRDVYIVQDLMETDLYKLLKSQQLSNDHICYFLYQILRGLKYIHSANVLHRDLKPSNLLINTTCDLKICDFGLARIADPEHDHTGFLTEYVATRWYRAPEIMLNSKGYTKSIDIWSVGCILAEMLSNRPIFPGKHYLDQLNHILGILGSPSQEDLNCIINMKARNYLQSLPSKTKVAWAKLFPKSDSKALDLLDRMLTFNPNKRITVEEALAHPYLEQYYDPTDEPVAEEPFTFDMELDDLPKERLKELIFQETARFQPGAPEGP
Transcription factor p65 (Mus musculus), sequence (Q04207 whole entry): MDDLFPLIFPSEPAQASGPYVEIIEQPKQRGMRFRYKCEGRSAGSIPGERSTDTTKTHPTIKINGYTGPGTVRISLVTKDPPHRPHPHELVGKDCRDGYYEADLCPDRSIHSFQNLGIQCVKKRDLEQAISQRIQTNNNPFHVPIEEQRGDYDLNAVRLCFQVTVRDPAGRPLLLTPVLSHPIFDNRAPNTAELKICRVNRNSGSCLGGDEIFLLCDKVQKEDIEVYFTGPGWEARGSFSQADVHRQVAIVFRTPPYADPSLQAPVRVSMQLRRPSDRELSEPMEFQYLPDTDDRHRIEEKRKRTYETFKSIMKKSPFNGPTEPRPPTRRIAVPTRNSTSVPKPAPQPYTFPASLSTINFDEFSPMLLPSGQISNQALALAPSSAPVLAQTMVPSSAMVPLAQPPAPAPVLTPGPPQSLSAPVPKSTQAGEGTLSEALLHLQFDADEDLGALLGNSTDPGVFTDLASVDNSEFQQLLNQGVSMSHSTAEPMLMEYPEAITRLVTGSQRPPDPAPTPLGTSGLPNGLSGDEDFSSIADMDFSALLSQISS

NCCCOc1cccc(C(=O)O)c1N
inactive: Activity (RAW264.7 [3]) | inhibition [5] | Activity (RAW264.7 [6]) | Activity (RAW264.7 [8])
Non-Toxic: Activity (RAW264.7 [7])
active: inhibition [1] Dose-dependent effect | inhibition [2] | inhibition [4] | inhibition [9] | inhibition (Homo sapiens) | Activity (RAW264.7 [10]) Dose-dependent effect | Activity (RAW264.7 [11]) | inhibition [12] Dose-dependent effect | inhibition [13] | inhibition (Mus musculus) | Activity (RAW264.7 [14]) Dose-dependent effect
